Measurements: ChEMBL document CHEMBL5696442, “Discovery of type II inhibitors of TGFβ-activated kinase 1 (TAK1) and mitogen-activated protein kinase kinase kinase kinase 2 (MAP4K2)” (J Med Chem, 2015)

What was measured:
[1] = target: TRAF2 and NCK-interacting protein kinase (Homo sapiens) (UniProt Q9UKE5); test: Inhibition of ZC2/TNIK Lys1 labeling site in human A-375 cells at 5 uM by KiNativ Profiling analysis relative to control; format: cell-based
[2] = target: Serine/threonine-protein kinase B-raf (Homo sapiens, UniProt P15056); test: Inhibition of BRAF Lys2 labeling site in human A-375 cells at 5 uM by KiNativ Profiling analysis relative to control; format: cell-based
Chain of Serine/threonine-protein kinase B-raf (P15056 whole entry): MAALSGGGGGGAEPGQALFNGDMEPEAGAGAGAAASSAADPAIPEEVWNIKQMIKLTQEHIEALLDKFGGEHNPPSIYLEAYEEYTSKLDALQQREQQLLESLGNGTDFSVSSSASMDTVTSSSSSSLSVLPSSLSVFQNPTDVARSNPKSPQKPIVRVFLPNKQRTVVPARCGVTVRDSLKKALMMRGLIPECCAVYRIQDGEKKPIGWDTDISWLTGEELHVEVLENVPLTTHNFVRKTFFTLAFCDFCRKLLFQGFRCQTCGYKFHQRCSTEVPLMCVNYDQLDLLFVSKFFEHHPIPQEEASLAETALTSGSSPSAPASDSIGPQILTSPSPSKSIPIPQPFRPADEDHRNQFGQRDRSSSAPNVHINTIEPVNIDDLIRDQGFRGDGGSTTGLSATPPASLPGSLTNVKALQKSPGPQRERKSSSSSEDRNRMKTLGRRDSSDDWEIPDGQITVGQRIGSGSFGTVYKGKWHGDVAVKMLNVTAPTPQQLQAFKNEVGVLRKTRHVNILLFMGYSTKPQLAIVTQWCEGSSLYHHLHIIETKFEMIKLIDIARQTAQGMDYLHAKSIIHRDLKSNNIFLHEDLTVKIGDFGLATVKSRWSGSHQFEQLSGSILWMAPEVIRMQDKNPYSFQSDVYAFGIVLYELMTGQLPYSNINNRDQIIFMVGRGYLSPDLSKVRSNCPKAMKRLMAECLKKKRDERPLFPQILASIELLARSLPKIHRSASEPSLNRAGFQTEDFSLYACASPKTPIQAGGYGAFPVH
Method in brief: (§1)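 Live A375 melanoma cells were treated with compound at 5 or 0.5 μM, then lysed. The lysates were labeled with a lysine-reactive ATP or ADP-biotin probe. Kinase protection from probe labeling was measured by KiNativ.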

[3] = target: Aurora kinase B (Homo sapiens) (UniProt Q96GD4); test: Inhibition of AurB ATP Loop labeling site in human A-375 cells at 5 uM by KiNativ Profiling analysis relative to control; format: cell-based; method in brief: as §1
Chain of Aurora kinase B (Homo sapiens) (Q96GD4 whole entry): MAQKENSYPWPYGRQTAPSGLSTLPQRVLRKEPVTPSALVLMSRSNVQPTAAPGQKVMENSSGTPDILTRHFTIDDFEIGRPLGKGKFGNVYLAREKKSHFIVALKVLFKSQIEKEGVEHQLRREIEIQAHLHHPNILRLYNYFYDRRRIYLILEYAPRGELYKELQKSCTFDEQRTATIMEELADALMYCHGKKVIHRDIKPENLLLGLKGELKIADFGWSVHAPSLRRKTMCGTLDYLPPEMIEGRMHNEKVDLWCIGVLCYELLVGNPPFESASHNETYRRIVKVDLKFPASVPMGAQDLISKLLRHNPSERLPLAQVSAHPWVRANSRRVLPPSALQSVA

[4] = target: Serine/threonine-protein kinase MARK2 (Homo sapiens) (UniProt Q7KZI7); test: Inhibition of MARK2 Lys2 labeling site harbouring FIVHRDLKAENLLLDADMNIK in human A-375 cells at 5 uM by KiNativ Profiling analysis relative to control; format: cell-based
Chain of Serine/threonine-protein kinase MARK2 (Homo sapiens) (Q7KZI7 whole entry): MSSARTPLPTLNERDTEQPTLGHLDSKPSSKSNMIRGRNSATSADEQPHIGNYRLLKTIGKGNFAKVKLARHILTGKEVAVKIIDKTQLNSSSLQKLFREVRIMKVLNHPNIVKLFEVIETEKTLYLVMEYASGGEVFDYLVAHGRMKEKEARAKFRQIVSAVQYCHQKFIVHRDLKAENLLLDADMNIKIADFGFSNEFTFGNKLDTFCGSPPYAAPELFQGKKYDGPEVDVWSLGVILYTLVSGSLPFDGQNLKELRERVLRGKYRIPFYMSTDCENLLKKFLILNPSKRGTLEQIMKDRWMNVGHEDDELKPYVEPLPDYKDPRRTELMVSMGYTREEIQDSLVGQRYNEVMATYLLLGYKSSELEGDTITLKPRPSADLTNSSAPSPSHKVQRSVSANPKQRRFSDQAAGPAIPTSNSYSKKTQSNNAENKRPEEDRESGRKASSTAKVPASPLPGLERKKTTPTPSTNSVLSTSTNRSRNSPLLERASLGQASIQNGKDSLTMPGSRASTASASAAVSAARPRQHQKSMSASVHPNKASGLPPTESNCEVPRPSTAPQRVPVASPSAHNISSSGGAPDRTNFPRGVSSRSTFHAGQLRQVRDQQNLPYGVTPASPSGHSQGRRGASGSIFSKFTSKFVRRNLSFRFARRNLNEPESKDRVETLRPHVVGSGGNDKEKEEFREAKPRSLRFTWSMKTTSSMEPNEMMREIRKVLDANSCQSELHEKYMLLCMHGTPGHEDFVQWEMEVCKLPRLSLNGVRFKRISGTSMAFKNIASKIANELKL

[5] = target: Serine/threonine-protein kinase 26 (Homo sapiens) (UniProt Q9P289); test: Inhibition of MST4 Lys1 labeling site in human A-375 cells at 5 uM by KiNativ Profiling analysis relative to control; format: cell-based
Chain of Serine/threonine-protein kinase 26 (Homo sapiens) (Q9P289 2-416 limits assumed): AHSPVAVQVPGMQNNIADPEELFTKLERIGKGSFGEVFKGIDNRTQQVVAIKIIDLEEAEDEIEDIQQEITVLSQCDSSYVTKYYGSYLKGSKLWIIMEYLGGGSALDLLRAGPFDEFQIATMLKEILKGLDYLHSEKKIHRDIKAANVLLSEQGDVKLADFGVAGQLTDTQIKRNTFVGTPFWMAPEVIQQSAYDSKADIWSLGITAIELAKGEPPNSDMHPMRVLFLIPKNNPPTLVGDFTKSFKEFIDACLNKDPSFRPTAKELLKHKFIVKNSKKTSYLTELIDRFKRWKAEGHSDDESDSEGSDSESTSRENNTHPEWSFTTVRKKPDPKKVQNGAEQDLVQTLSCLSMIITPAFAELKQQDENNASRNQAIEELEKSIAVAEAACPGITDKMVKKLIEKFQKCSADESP

[6] = target: Serine/threonine-protein kinase Nek7 (Homo sapiens) (UniProt Q8TDX7); test: Inhibition of NEK7 ACT labeling site in human A-375 cells at 5 uM by KiNativ Profiling analysis relative to control; format: cell-based
Chain of Serine/threonine-protein kinase Nek7 (Homo sapiens) (Q8TDX7 whole entry, looked up): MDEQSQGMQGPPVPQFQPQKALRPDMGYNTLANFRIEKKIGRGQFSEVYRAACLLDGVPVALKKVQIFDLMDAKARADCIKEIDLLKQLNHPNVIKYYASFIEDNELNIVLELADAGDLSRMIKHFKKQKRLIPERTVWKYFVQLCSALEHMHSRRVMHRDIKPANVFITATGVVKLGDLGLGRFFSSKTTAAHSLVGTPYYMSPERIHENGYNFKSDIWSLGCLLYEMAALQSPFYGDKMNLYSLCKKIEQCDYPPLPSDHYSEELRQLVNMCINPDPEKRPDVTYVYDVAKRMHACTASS

[7] = target: T1, Serine/threonine-protein kinase Nek9 (Homo sapiens) (UniProt Q8TD19); test: Inhibition of NEK9 Lys2 labeling site in human A-375 cells at 5 uM by KiNativ Profiling analysis relative to control; format: cell-based
T1 sequence (whole entry): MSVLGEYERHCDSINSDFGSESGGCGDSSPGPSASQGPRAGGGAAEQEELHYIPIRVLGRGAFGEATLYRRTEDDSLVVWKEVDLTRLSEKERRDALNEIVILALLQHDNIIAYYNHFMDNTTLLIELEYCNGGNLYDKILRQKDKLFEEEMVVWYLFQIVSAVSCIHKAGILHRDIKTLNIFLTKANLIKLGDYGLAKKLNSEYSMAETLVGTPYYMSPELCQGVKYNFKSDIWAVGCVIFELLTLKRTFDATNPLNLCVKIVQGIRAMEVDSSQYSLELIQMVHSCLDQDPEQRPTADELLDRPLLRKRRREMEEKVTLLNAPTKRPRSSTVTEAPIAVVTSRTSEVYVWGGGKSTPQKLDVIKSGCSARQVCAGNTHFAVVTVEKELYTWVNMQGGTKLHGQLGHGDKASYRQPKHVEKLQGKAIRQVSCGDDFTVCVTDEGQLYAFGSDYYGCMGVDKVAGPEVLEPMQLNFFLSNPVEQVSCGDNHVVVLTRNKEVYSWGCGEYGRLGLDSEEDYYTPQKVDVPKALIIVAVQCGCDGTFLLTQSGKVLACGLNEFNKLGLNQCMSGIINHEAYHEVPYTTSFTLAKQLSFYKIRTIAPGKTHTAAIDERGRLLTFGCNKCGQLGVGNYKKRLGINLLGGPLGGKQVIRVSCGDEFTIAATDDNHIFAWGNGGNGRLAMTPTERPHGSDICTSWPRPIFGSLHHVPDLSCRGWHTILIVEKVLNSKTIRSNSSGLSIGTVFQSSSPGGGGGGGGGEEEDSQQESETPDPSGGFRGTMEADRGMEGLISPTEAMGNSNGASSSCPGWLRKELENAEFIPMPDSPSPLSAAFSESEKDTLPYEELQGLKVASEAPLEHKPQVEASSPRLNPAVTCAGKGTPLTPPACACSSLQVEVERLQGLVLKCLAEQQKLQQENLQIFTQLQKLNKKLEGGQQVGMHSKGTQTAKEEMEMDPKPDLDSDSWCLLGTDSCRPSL

[8] = Inhibition of p70S6K ATP Loop labeling site harbouring DLKPENIMLNHQGHVK in human A-375 cells at 5 uM by KiNativ Profiling analysis relative to control; conditions: condition cancer
[9] = target: Ribosomal protein S6 kinase alpha-2 (Homo sapiens) (UniProt Q15349); test: Inhibition of RSK3 Protein Kinase Domain in human A-375 cells at 5 uM by KiNativ Profiling analysis relative to control; format: cell-based
Chain of Ribosomal protein S6 kinase alpha-2 (Homo sapiens) (Q15349 whole entry, the tested form may be a part): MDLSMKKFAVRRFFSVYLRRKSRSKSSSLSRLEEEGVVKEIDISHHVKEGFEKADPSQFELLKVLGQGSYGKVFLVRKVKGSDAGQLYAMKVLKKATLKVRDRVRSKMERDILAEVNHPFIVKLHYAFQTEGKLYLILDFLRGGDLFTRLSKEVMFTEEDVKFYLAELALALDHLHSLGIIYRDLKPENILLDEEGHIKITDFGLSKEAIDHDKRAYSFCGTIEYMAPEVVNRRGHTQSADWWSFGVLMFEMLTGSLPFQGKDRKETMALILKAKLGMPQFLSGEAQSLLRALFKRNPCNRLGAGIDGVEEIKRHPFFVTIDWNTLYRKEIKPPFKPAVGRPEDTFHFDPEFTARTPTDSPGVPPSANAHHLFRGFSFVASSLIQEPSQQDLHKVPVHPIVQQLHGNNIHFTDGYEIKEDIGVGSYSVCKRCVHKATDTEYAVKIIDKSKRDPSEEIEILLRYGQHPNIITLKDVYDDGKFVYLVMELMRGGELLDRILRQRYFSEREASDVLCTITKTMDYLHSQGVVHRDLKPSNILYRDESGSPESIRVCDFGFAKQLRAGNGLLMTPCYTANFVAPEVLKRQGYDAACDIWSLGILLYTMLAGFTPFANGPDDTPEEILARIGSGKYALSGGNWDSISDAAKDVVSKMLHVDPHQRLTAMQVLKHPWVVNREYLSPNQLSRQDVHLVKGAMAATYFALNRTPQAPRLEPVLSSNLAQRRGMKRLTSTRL
Method in brief: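 Live A375 melanoma cells treated with compound at 5 or 0.5 μM, then lysed. Lysate kinases were labeled with a lysine-reactive ATP or ADP-biotin probe. Inhibition was read as protection of labeling sites from the probe.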

[10] = target: Mitogen-activated protein kinase 8 (Homo sapiens, UniProt P45983); test: Inhibition of JNK1 Lys2 labeling site in human A-375 cells at 0.05 uM by KiNativ Profiling analysis relative to control; format: cell-based
Chain of Mitogen-activated protein kinase 8 (P45983 whole entry): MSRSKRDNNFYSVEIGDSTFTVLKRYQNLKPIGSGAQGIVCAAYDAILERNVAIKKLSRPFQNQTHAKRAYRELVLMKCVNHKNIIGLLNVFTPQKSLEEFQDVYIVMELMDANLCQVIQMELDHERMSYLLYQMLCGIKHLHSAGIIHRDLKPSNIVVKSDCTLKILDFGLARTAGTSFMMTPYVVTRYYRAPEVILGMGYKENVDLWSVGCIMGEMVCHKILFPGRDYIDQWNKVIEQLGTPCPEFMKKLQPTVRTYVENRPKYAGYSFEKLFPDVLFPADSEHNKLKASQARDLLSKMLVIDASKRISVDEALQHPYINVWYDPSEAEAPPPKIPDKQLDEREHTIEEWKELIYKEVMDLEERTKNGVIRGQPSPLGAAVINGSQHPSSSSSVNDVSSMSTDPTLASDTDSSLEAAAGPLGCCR

[11] = target: Serine/threonine-protein kinase Nek7 (Homo sapiens) (UniProt Q8TDX7); test: Inhibition of NEK7 Lys2 labeling site in human A-375 cells at 0.05 uM by KiNativ Profiling analysis relative to control; format: cell-based
[12] = target: T2, Serine/threonine-protein kinase Nek8 (Homo sapiens) (UniProt Q86SG6); test: Inhibition of NEK8 Lys2 labeling site in human A-375 cells at 0.05 uM by KiNativ Profiling analysis relative to control; format: cell-based
T2 sequence (whole entry): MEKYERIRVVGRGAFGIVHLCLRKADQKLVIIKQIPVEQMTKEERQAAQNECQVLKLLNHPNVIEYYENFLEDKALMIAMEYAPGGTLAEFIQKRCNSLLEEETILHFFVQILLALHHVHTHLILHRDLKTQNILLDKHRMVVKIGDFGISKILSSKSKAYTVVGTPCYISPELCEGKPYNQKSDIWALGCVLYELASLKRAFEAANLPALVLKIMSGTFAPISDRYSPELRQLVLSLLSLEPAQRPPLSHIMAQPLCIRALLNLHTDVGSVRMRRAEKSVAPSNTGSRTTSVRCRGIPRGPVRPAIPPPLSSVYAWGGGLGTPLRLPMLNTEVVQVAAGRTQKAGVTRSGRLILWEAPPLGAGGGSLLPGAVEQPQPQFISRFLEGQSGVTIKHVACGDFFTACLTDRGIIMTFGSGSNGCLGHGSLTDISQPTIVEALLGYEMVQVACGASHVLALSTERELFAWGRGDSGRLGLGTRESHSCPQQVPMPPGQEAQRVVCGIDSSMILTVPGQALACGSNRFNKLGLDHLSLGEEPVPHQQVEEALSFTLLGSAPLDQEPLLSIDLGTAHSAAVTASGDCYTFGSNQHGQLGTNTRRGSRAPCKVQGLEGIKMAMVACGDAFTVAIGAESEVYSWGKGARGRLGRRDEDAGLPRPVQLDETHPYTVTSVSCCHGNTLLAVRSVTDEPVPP

[13] = target: Serine/threonine-protein kinase WNK4 (Homo sapiens) (UniProt Q96J92); test: Inhibition of Wnk4 ACT labeling site in human A-375 cells at 0.05 uM by KiNativ Profiling analysis relative to control; format: cell-based
Chain of Serine/threonine-protein kinase WNK4 (Homo sapiens) (Q96J92 whole entry): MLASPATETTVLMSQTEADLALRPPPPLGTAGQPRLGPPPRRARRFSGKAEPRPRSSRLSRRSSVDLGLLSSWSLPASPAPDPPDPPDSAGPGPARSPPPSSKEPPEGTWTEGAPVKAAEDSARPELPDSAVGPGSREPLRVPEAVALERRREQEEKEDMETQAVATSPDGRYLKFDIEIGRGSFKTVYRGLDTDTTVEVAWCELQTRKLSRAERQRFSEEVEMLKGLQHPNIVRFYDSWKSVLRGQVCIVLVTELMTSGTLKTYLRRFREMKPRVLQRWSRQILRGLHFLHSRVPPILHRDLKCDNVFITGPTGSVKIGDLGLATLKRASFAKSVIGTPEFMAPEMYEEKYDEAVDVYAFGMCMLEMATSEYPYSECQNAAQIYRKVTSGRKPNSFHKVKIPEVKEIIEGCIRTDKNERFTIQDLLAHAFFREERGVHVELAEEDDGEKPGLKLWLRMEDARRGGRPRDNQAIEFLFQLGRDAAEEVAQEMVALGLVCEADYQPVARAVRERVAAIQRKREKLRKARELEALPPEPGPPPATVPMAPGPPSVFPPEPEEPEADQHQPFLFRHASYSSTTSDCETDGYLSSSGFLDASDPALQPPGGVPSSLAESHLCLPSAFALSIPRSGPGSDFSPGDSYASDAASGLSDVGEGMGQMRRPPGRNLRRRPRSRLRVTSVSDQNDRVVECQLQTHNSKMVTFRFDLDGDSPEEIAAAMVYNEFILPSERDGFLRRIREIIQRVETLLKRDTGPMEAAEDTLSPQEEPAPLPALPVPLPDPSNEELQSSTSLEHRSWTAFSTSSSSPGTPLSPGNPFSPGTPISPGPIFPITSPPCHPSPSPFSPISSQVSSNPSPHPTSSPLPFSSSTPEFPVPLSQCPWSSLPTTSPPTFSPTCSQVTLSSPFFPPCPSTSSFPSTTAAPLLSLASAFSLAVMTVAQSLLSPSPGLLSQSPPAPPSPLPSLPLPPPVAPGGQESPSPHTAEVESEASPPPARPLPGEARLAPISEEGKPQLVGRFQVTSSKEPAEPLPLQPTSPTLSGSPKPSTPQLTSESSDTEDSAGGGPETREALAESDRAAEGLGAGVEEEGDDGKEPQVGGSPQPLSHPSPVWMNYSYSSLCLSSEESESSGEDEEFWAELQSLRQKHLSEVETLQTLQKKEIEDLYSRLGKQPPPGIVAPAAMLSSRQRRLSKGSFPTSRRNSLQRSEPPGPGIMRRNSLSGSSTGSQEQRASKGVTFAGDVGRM

Structure (SMILES)	inhibition [1]	inhibition [2]	inhibition [3]	inhibition [4]	inhibition [5]	inhibition [6]	inhibition [7]	inhibition at 5 µM [8]	inhibition [9]	inhibition [10]	inhibition [11]	inhibition [12]	inhibition [13]
CCN1CCN(Cc2ccc(NC(=O)c3ccc(C)c(/C=C/c4cnc5[nH]ccc5c4OC)c3)cc2C(F)(F)F)CC1	> 95%	61.5%	48.5%	24.6%	-6.1%	-6.2%	14.7%	-8%	20%	23.9%	5.8%	-9.3%	10.1%
CCN1CCN(Cc2ccc(NC(=O)c3ccc(C)c(Oc4ccnc5[nH]ccc45)c3)cc2C(F)(F)F)CC1	> 95%	66.8%	31.4%	12.9%	1.1%	-3.5%	3.2%	14.7%	5.8%	50.3%	10.6%	-1.6%	10.3%
